Data set [1] is described as follows: Selectivity index, ratio of cytotoxicity against pig LLC-PK1 cells to IC50 for Cryptococcus neoformans ATCC 90113. The format is toxicity, cell-based. The note with it: read-out: Selectivity Index.
Data set [2] in a line: Selectivity index, ratio of cytotoxicity against african green monkey Vero cells to IC50 for Cryptococcus neoformans ATCC 90113. The format is toxicity, cell-based. Particulars: read-out: Selectivity Index.
Data set [3] can be described thus: Selectivity index, ratio of cytotoxicity against human SKOV3 cells to IC50 for Cryptococcus neoformans ATCC 90113. The class given is toxicity, cell-based, SK-OV-3. The note with it: read-out: Selectivity Index.
A short description of data set [4]: Selectivity index, ratio of cytotoxicity against human BT549 cells to IC50 for Cryptococcus neoformans ATCC 90113. The class given is toxicity, cell-based, BT-549. The note with it: read-out: Selectivity Index.
Data set [5] in a line: Selectivity index, ratio of cytotoxicity against human KB cells to IC50 for Cryptococcus neoformans ATCC 90113. The format is toxicity, cell-based. The note with it: read-out: Selectivity Index.
Data set [6] in a line: Selectivity index, ratio of cytotoxicity against human SK-MEL cells to IC50 for Cryptococcus neoformans ATCC 90113. The format is toxicity, cell-based. Particulars: read-out: Selectivity Index.
For the next data set, the system named is LLC-PK1. Nature of the data set: Cytotoxicity against pig LLC-PK1 cells assessed as cell viability after 48 hrs by neutral red uptake assay. The class given is cell-based, Sus scrofa. Particulars: llc-pk1, 48 h. The essentials: (§1)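 Neutral red uptake assay on human cancer lines (SK-MEL, KB, BT-549, SK-OV-3) and noncancerous mammalian cells (VERO, LLC-PK1). Highest tested concentration was 10 µg/mL.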

Another data set concerns Vero. Nature of the data set: Cytotoxicity against african green monkey Vero cells assessed as cell viability after 48 hrs by neutral red uptake assay. Particulars: chlorocebus sabaeus. The class given is cell-based. The essentials:
as §1

The test system of the next data set is SK-OV-3. Nature of the data set: Cytotoxicity against human SKOV3 cells assessed as cell viability after 48 hrs by neutral red uptake assay. Particulars: sk-ov-3, 48 h. The format is cell-based. In a few lines: as §1
The next data set has as its system KB. Nature of the data set: Cytotoxicity against human KB cells assessed as cell viability after 48 hrs by neutral red uptake assay. The format is cell-based. The essentials:
as §1

The test system of a further data set is BT-549. Nature of the data set: Cytotoxicity against human BT549 cells assessed as cell viability after 48 hrs by neutral red uptake assay. The note with it: bt-549, 48 h. The class given is cell-based. In a few lines: as §1
The next data set deals with SK-MEL. Nature of the data set: Cytotoxicity against human SK-MEL cells assessed as cell viability after 48 hrs by neutral red uptake assay. The format is cell-based. The essentials: as §1
For another data set, the system named is Escherichia coli. Nature of the data set: Antibacterial activity against Escherichia coli ATCC 35218 assessed as growth inhibition after 16-20 hrs by CLSI method. The class given is functional, organism-based.
The test system of another data set is Aspergillus fumigatus. Nature of the data set: Antifungal activity against Aspergillus fumigatus assessed as growth inhibition. The class given is functional, organism-based.
The subject of another data set is Pichia kudriavzevii. Nature of the data set: Antifungal activity against Candida krusei assessed as growth inhibition. The class given is functional, organism-based.
A further data set concerns Nakaseomyces glabratus. Nature of the data set: Antifungal activity against Candida glabrata assessed as growth inhibition. The class given is functional, organism-based.
Another data set has as its system Candida albicans. Nature of the data set: Antifungal activity against Candida albicans assessed as growth inhibition. The class given is functional, organism-based.
Data set [7] deals with Staphylococcus aureus. Nature of the data set: Antibacterial activity against methicillin-resistant Staphylococcus aureus ATCC 33591 assessed as growth inhibition after 16-20 hrs by CLSI method. The format is functional, organism-based.
Data set [8] relates to Staphylococcus aureus. Nature of the data set: Antibacterial activity against Staphylococcus aureus ATCC 29213 assessed as growth inhibition after 16-20 hrs by CLSI method. The class given is functional, organism-based.
The test system of the next data set is Cryptococcus neoformans. Nature of the data set: Antifungal activity against Cryptococcus neoformans ATCC 90113 assessed as growth inhibition after 70-74 hrs by CLSI method. The format is functional, organism-based. The note with it: Cryptococcus neoformans, ATCC 90113; for IC50: read-out: IC50.

Molecules are shown by their SMILES. ≈ marks a conversion by molar mass, not a printed value. Calls of active or inactive are those of the source.

In general, MIC refers to the lowest concentration that inhibits growth of the organism. As usually defined, the IC50 is the midpoint of a concentration-inhibition curve. In general, MFC refers to the lowest tested concentration that kills the fungus rather than only halting it. As to `CC(C)(C)OC(=O)N[C@@H](Cc1c[nH]c(-c2ccc(C(C)(C)C)cc2)n1)C(=O)N[C@@H](CCCNC(=N)N)C(=O)NCc1ccccc1`, the selectivity ratio in data set [1], in data set [2], in data set [3], in data set [4], in [5] and in data set [6] was over 4.1 in each case. For the same compound, the Activity in the data set with LLC-PK1, in the data set with Vero, in the data set on SK-OV-3, with KB, in the data set with BT-549 and in the data set with SK-MEL was over 10 µg/mL throughout. For the same compound, the “growth inhibition (GI)” value in the data set with Escherichia coli, in the data set on Aspergillus fumigatus, in the data set on Pichia kudriavzevii, in the data set with Nakaseomyces glabratus and with Candida albicans was “inactive” in each case. Besides, the MBC result with Staphylococcus aureus [7] and in the data set on Staphylococcus aureus [8] was “inactive” each time. In addition, the MIC with Staphylococcus aureus [7] (Staphylococcus aureus, ATCC 33591) came to 20 µg/mL (≈ 31.6 µM); with Staphylococcus aureus [8] it was 10 µg/mL (≈ 15.8 µM); in the data set with Cryptococcus neoformans, 2.5 µg/mL (≈ 3.95 µM). The IC50 came to 9.32 µg/mL (≈ 14.7 µM) in the data set with Staphylococcus aureus [7] (Staphylococcus aureus, ATCC 33591, read-out: IC50); 5.95 µg/mL (≈ 9.4 µM) with Staphylococcus aureus [8]; 2.42 µg/mL (≈ 3.82 µM) in the data set on Cryptococcus neoformans. Further, the MFC in the data set with Cryptococcus neoformans came out at 2.5 µg/mL (≈ 3.95 µM).

On to `COc1ccc(-c2nc(C[C@H](NC(=O)OC(C)(C)C)C(=O)N[C@@H](CCCNC(=N)N)C(=O)NCc3ccccc3)c[nH]2)cc1`, for which the selectivity ratio in [1], in data set [2], in data set [3], in [4], in data set [5] and in data set [6] was over 1.7 in each case. In addition, the Activity with LLC-PK1, in the data set with Vero, with SK-OV-3, in the data set on KB, in the data set on BT-549 and in the data set with SK-MEL was over 10 µg/mL each time. Besides, the “growth inhibition (GI)” value in the data set with Escherichia coli, in the data set with Aspergillus fumigatus, in the data set with Pichia kudriavzevii, in the data set with Nakaseomyces glabratus and in the data set on Candida albicans was “inactive” each time. In addition, the MFC in the data set with Cryptococcus neoformans stood at 10 µg/mL (≈ 16.5 µM). Besides, the MIC with Cryptococcus neoformans amounted to 10 µg/mL (≈ 16.5 µM). Also, the IC50 in the data set on Cryptococcus neoformans was found to be 5.77 µg/mL (≈ 9.51 µM).

Turning to `COC(=O)[C@H](CCCNC(=N)N)NC(=O)[C@@H](N)Cc1c[nH]c(-c2cccc3ccccc23)n1`, the selectivity ratio in data set [1], in data set [2], in data set [3], in data set [4], in data set [5] and in [6] was over 7.3 throughout. Further, the Activity with LLC-PK1, in the data set on Vero, with SK-OV-3, in the data set with KB, with BT-549 and in the data set on SK-MEL was over 10 µg/mL throughout. The “growth inhibition (GI)” value with Escherichia coli, in the data set with Aspergillus fumigatus, with Pichia kudriavzevii, in the data set on Nakaseomyces glabratus and with Candida albicans was “inactive” each time. Also, in the data set with Cryptococcus neoformans, the MFC amounted to 2.5 µg/mL (≈ 5.54 µM). The MIC in the data set on Cryptococcus neoformans came to 2.5 µg/mL (≈ 5.54 µM). Also, the IC50 with Cryptococcus neoformans came out at 1.38 µg/mL (≈ 3.06 µM).

As for `N=C(N)NCCC[C@H](NC(=O)[C@@H](N)Cc1c[nH]c(-c2ccccc2)n1)C(=O)NCc1ccccc1`, the selectivity ratio in data set [1], in data set [2], in data set [3], in data set [4], in data set [5] and in [6] was over 8.2 throughout. Moreover, the Activity with LLC-PK1, in the data set on Vero, in the data set on SK-OV-3, with KB, in the data set with BT-549 and in the data set with SK-MEL was over 10 µg/mL in each case. Besides, the “growth inhibition (GI)” value with Escherichia coli, with Aspergillus fumigatus, in the data set on Pichia kudriavzevii, in the data set with Nakaseomyces glabratus and in the data set on Candida albicans was “inactive” throughout. Moreover, in the data set with Cryptococcus neoformans, the MFC was 2.5 µg/mL (≈ 5.25 µM). In addition, the MIC in the data set on Cryptococcus neoformans was found to be 2.5 µg/mL (≈ 5.25 µM). For the same compound, in the data set with Cryptococcus neoformans, the IC50 is 1.22 µg/mL (≈ 2.56 µM).

Take `COC(=O)[C@H](CCCNC(=N)N)NC(=O)[C@@H](N)Cc1c[nH]c(-c2ccc(-c3ccccc3)cc2)n1`: the selectivity ratio in [1], in data set [2], in data set [3], in data set [4], in [5] and in data set [6] was over 1.8 throughout. The Activity in the data set with LLC-PK1, with Vero, in the data set on SK-OV-3, with KB, with BT-549 and in the data set with SK-MEL was over 10 µg/mL throughout. Also, the “growth inhibition (GI)” value in the data set with Escherichia coli, with Aspergillus fumigatus, with Pichia kudriavzevii, with Nakaseomyces glabratus and in the data set with Candida albicans was “inactive” each time. The MFC in the data set on Cryptococcus neoformans turned out to be 10 µg/mL (≈ 20.9 µM). Also, the MIC in the data set on Cryptococcus neoformans was found to be 10 µg/mL (≈ 20.9 µM). Also, the IC50 in the data set with Cryptococcus neoformans stood at 5.49 µg/mL (≈ 11.5 µM).

Take `COC(=O)[C@H](CCCNC(=N)N)NC(=O)[C@H](Cc1c[nH]c(-c2cccc3ccccc23)n1)NC(=O)OC(C)(C)C`: the selectivity ratio in data set [1], in data set [2], in data set [3], in [4], in [5] and in data set [6] was over 8 in each case. The Activity with LLC-PK1, in the data set on Vero, in the data set with SK-OV-3, in the data set with KB, in the data set on BT-549 and with SK-MEL was over 10 µg/mL in each case. In addition, the “growth inhibition (GI)” value in the data set with Escherichia coli, with Aspergillus fumigatus, with Pichia kudriavzevii, with Nakaseomyces glabratus and in the data set with Candida albicans was “inactive” throughout. The MFC in the data set with Cryptococcus neoformans was determined as 2.5 µg/mL (≈ 4.53 µM). In addition, in the data set on Cryptococcus neoformans, the MIC came to 2.5 µg/mL (≈ 4.53 µM). Also, in the data set on Cryptococcus neoformans, the IC50 is 1.25 µg/mL (≈ 2.27 µM).

Consider `N[C@@H](Cc1c[nH]c2ccccc12)C(=O)N[C@@H](Cc1c[nH]c(-c2ccccc2)n1)C(=O)NCc1ccccc1`, for which the selectivity ratio in data set [1], in data set [2], in [3], in data set [4], in [5] and in data set [6] was over 4.9 each time. Also, the Activity with LLC-PK1, in the data set on Vero, in the data set on SK-OV-3, in the data set on KB, with BT-549 and in the data set with SK-MEL was over 10 µg/mL throughout. The “growth inhibition (GI)” value with Escherichia coli, in the data set on Aspergillus fumigatus, in the data set on Pichia kudriavzevii, in the data set on Nakaseomyces glabratus and in the data set with Candida albicans was “inactive” throughout. For the same compound, the MFC in the data set on Cryptococcus neoformans came out at 5 µg/mL (≈ 9.87 µM). Also, in the data set with Cryptococcus neoformans, the MIC is 5 µg/mL (≈ 9.87 µM). The IC50 in the data set with Cryptococcus neoformans worked out at 2.04 µg/mL (≈ 4.03 µM).

Values taken from ChEMBL document CHEMBL3132745, “Synthesis and Antimicrobial Activities of His(2-aryl)-Arg and Trp-His(2-aryl) Classes of Dipeptidomimetics” (Medchemcomm, 2014).
